# Env fusion inh = blocks HIV Env-driven cell-cell fusion. HeLa-JRFL Env/CEM21 cell fusion, luciferase. inhibition, % at 12.3 µM. 360,000 tested, 1.1% active. AID 651610;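 active means mean replicate inhibition score of at least 50 and every replicate individually at or above 50; inconclusive means only one of the two criteria met; inactive means mean below 50 and not all replicates reaching 50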
# DENV2 CPE = DENV2-induced cell death inhibition. DENV2-infected cells, cytopathic effect rescue, plate reader. CPE inhibition, % at 9.99 µM. AID 651640. 350,000 tested, 1.7% active; in the data active means CPE inhibition above about 20%, passing the limit was not always enough; inconclusive means no clear call, values can overlap the other calls; tested in BHK-21 cells
# rRNA inh HTS = inhibits bacterial ribosomal RNA function over humanized ribosomes; 350,000 tested, 1.6% active; GFP signal change (wild-type ribosome), % (concentration not given with the values); E. coli WT GFP vs humanized-ribosome RFP mutants, fluorescence, 24 h; stronger effect = lower value; DMSO median 0, no signal -100;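 active means significant combined selectivity score with lowered wild-type GFP, culture density cut under 30%, mutant RFP and density less affected; inactive means any of these conditions unmet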
# PGC1a acetyl inh = modulators of PGC1a acetylation; U2OS PGC1a acetylation, AlphaScreen anti-acetyl-lysine; with virally co-expressed GCN5 acetyltransferase; inhibition, % at 15.6 µM; 350,000 tested, 0.17% active; AID 651687;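 active means every replicate shows inhibition of at least 40%; inconclusive means mean inhibition at least 40% but some replicate below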
# FN deposit inh = fibronectin deposition inhibition | AH1F fibroblasts, Alexa488-fibronectin deposition fluorescence, overnight | inhibition, % at 12.6 µM | 350,000 tested, 0.086% active;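 active means mean inhibition across replicates of 30% or more, regardless of how many single replicates reach that level; inconclusive means mean under 30% yet at least half of replicates reach 30%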
#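 Schedule: 1 h cell adhesion before compound, then overnight fibronectin incubation; test system: AH1F fibroblast monolayer depositing Alexa488-labelled fibronectin into matrix; quantity: 10000 AH1F cells per well; probe or stimulus: fluorescent fibronectin at 24 nM final; signal: fluorescence, ex 485 nm, em 525 nm; evaluation: percent inhibition as loss of matrix-bound fibronectin fluorescence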
# PglD DTNB = blocks C. jejuni PglD acetyltransferase activity | purified PglD enzyme, DTNB colorimetric CoA detection | AID 602405 | inhibition, % at 12.5 µM | 360,000 tested, 0.098% active; in the data active means inhibition above about 16%, passing the limit was not always enough; inconclusive means no clear call, values can overlap the other calls
# Numbers stand for hits; . = inactive; ? = inconclusive; / = not tested or not shown; [ ] = remark or other dose. Most compounds without a hit are left out; they make up all but 3.5% or so of the library.
SMILES,Env fusion inh,DENV2 CPE,rRNA inh HTS,PGC1a acetyl inh,FN deposit inh,PglD DTNB
CNC(=O)C[C@H]1CC[C@@H]2[C@H](COC[C@@H](O)CN2C(=O)Nc2ccc3c(c2)OCO3)O1,/,102,.,.,.,.
CCNC(=O)C[C@H]1CC[C@H]2[C@@H](COC[C@H](O)CN2C(=O)Nc2ccc3c(c2)OCO3)O1,/,.,.,.,.,.
CCC(=O)N1CCCCN2[C@@H](CO)[C@H](c3ccc(C#Cc4ccccc4)cc3)[C@@H]2C1,/,.,.,.,/,.
CCOC(=O)C1CCCN(CC(=O)NC2=Nc3ccccc3N=C(C)C2c2ccccc2)C1 (stereo not drawn),.,/,/,.,.,.
COc1ccc(S(=O)(=O)N2C[C@H](O)COC[C@@H]3O[C@@H](CC(=O)NCCN4CCCCC4)CC[C@H]32)cc1,/,.,.,.,.,.
COCCn1c(SCC(=O)Nc2cccnc2Cl)nc2ccccc21,/,.,.,.,.,.
CN(C)C(=O)C[C@H]1C[C@@H]2c3cc(NC(=O)NC4CCCCC4)ccc3O[C@@H]2[C@H](CO)O1,75.4[16.7 µM],.,.,.,.,.
Cc1c(C(=O)NCc2cccnc2)oc2ccc(S(=O)(=O)N3CCC4(CC3)OCCO4)cc12,.,/,/,/,.,.
Nc1ncn([C@H]2C[C@H](O)[C@@H](CO)O2)c(=O)n1,69.0,.,/,.,.,.
Cc1ccccc1-c1ccc([C@@H]2[C@H]3CN(C(=O)Cc4ccccn4)CC(=O)N3[C@H]2CO)cc1,/,.,.,.,/,/
CCC(=O)Nc1ccc2c(c1)OC[C@H](C)N(C(=O)CC)C[C@@H](C)[C@@H](OC)CN(C)C2=O,/,/,.,.,.,/
COc1ccc(NC(=O)COC(=O)Cc2coc3cc(OC)ccc23)c(OC)c1,.,.,-34,.,.,.
Cc1ccc(OC(=O)CCC(=O)Oc2ccc(C)cc2C)c(C)c1,.,.,.,.,.,.
C[C@H](CO)N1C[C@H](C)[C@@H](CN(C)S(=O)(=O)c2ccccc2)OCCCC[C@H](C)Oc2ccc(NC(=O)Nc3ccc4c(c3)OCO4)cc2C1=O,.,29,.,.,.,.
CCc1nnc(NC(=O)c2nc(S(=O)(=O)Cc3ccccc3)ncc2Cl)s1,.,.,.,/,.,.
Cc1ccc(S(=O)(=O)N(C)C[C@H]2Oc3ccc(NC(=O)Nc4ccccc4)cc3CC(=O)N([C@@H](C)CO)C[C@H]2C)cc1,/,.,.,.,/,.
COc1cc(C)ccc1OCc1cc(C(=O)NCCN2CCCC(O)C2)no1 (stereo not drawn),.,62.5,.,.,/,.
O=C(Nn1c(COc2ccccc2)nc2ccccc2c1=O)C(Cl)(Cl)Cl,.,.,-15,/,.,.
C[C@H](CO)N1C[C@H](C)[C@@H](CN(C)Cc2ccc(Cl)c(Cl)c2)OCCCC[C@H](C)Oc2ccc(NC(=O)Nc3ccc(C(F)(F)F)cc3)cc2C1=O,.,.,.,.,/,.
O=C(C[C@@H]1CC[C@@H](NS(=O)(=O)c2ccccc2)[C@H](CO)O1)N1CCC(Cc2ccccc2)CC1,/,?,.,.,.,/
COc1ccc2sc(-c3ccc(N(C)C)cc3)c(C#CCCO)c2c1,.,26,.,.,.,.
S=P(N1CC1)(N1CC1)N1CC1,.,41.9,.,.,.,.
CN(C)C(=O)c1cccc(-c2ccccc2[C@@H]2[C@@H](C#N)N(C(=O)C3CC3)[C@@H]2CO)c1,/,46,.,.,.,/
C[C@H](CO)N1C[C@H](C)[C@@H](CN(C)S(=O)(=O)c2ccc(F)cc2)Oc2ccc(NS(=O)(=O)c3cccs3)cc2CC1=O,.,.,.,.,.,.
Cc1ccc(Cc2c(-c3cccc(Br)c3)nc3c4ccccc4ccn23)cc1,.,38.9,.,/,.,/
SMILES,Env fusion inh,DENV2 CPE,rRNA inh HTS,PGC1a acetyl inh,FN deposit inh,PglD DTNB
CCN1CCN(c2ncnc3c2cnn3-c2ccccc2)CC1,.,.,.,.,.,.
O=C(Nc1ccc(C(F)(F)F)cc1)N[C@H]1CC[C@@H](CC(=O)N2CCCCC2)O[C@@H]1CO,.,.,/,.,.,.
O=C(c1ccccc1)N1CC2(C1)[C@@H](c1ccccc1)[C@@H](CO)N2Cc1ccccn1,/,21.0,.,.,.,/
Cc1cccc(S(=O)(=O)N2C[C@H]3[C@@H](c4ccccc42)[C@@H](CO)N3Cc2cccnc2)c1,/,27.3,.,.,/,.
COc1ccccc1CNC(=O)C[C@@H]1C[C@@H]2c3cc(NC(=O)Nc4ccc(C(F)(F)F)cc4)ccc3O[C@@H]2[C@H](CO)O1,.,.,.,.,.,.
CS(=O)(=O)N1[C@@H](CO)[C@@H](c2ccccc2)C12CN(Cc1cc(F)ccc1F)C2,/,40,.,.,.,/
CCN(C(=O)COC(=O)c1ccc([N+](=O)[O-])o1)c1cccc2ccccc12,/,.,-19.5,/,.,.
O=C(O)COc1ccc(/C=N/n2c(COc3ccccc3)nc3ccccc3c2=O)cc1,.,.,.,/,.,/
C[C@@H]1CN([C@H](C)CO)C(=O)c2cc(C3=CCCCC3)cnc2O[C@H]1CN(C)C(=O)c1ccc2c(c1)OCO2,.,54,.,.,.,.
O=C(O)c1ccc(C2NCC(c3ccccc3Cl)c3c2[nH]c2ccccc32)cc1 (stereo not drawn),.,.,-37,.,.,/
CCCNC(=O)N(C)C[C@H]1Oc2cc(C#C[C@H](C)O)ccc2S(=O)(=O)N([C@H](C)CO)C[C@@H]1C,.,.,.,.,.,.
CC(C)Cn1nc(C(=O)Nc2cccc(S(=O)(=O)N3CCCC3)c2)c2ccccc2c1=O,/,.,.,/,.,.
C[C@H]1CN([C@@H](C)CO)C(=O)c2cc(NC(=O)CCN3CCOCC3)ccc2O[C@@H]1CN(C)Cc1ccncc1,.,.,.,.,/,.
N#C[C@@H]1[C@H](c2ccccc2-c2ccccc2F)[C@H](CO)N1C(=O)C1CCC1,/,.,.,.,.,/
OC[C@@H]1[C@@H](c2ccc(C#CC3CCCC3)cc2)[C@@H]2CN(CCC(F)(F)F)CCCCN12,/,.,.,.,/,.
Cc1cc(C(=O)O/N=C(\N)c2ccc(C(C)(C)C)cc2)no1,.,65,.,.,.,.
CCC(=O)Nc1ccc(NC(=O)c2oc3ccccc3c2C)cc1,.,40,.,.,.,.
c1ccc(SCc2nc3ccccc3s2)nc1,.,.,-23,.,.,.
COc1cc(C2NCC(c3ccc(Cl)cc3Cl)c3c2[nH]c2ccccc32)cc(OC)c1OC (stereo not drawn),/,?,.,/,.,.

# Screening data deposited in PubChem BioAssay by Broad Institute.
